The target of this assay is Prothrombin (Homo sapiens, UniProt P00734). Kind of assay: Inhibition of thrombin (unknown origin) using CH3SO2-D-Cha-Gly-Arg-pNA.AcOH as substrate measured every 20 sec for 30 mins in presence of NaCl by UV-Visible spectrophotometric method. The procedure, abridged:
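Kinetic chromogenic assay at 25 ± 0.2 °C in 0.02 M Hepes, 0.154 M NaCl (Na⁺ for enzyme activation), final DMSO 6.5 %, pH 7.4 ± 0.05. Thrombin about 8-12 nM final, substrate 100 µM final, inhibitor 0.5-10× preliminary IC50. Enzyme added last to premixed substrate and inhibitor, A405 read. Rates gave dose-response IC50, then Ki via Cheng-Prusoff, and ΔG = RTlnKi.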

For 15 molecules, Ki results are on record in ChEMBL document CHEMBL4041515, “Modulating hydrogen-bond basicity within the context of protein-ligand binding: A case study with thrombin inhibitors that reveals a dominating role for desolvation” (Eur J Med Chem, 2017).

The structures appear in SMILES notation.

As a reminder, the Ki is a measure of affinity in units of concentration, obtained from inhibition or displacement. In the case of `N=C(N)c1ccc(CNC(=O)[C@@H]2CCCN2C(=O)CCc2ccccc2)cc1`, the Ki turned out to be 0.72 µM.
For the molecule `CS(=O)(=O)N1CCC[C@H]1C(=O)NCc1ccc(C(=N)N)cc1`, the Ki stood at 68 µM.
As for `CCN1CCC[C@H]1C(=O)NCc1ccc(C(=N)N)cc1`, the figure is 250 µM; as for `CC(C)(C)CC(=O)N1CCC[C@H]1C(=O)NCc1ccc(C(=N)N)cc1`, 4.2 µM.
As for `CC(C)(C)OC(=O)N1CCC[C@H]1C(=O)NCc1ccc(C(=N)N)cc1`, the figure is 11.9 µM.
Next, `N=C(N)c1ccc(CNC(=O)[C@@H]2CCCN2C(=O)C(F)F)cc1`: 17.9 µM; `N=C(N)c1ccc(CNC(=O)[C@@H]2CCCN2C(=O)NCc2ccccc2)cc1`: 14.5 µM; `N=C(N)c1ccc(CNC(=O)[C@@H]2CCCN2C(N)=O)cc1`: 59 µM.
In the case of `N=C(N)c1ccc(CNC(=O)[C@@H]2CCCN2C(=O)OCc2ccccc2)cc1`, the Ki came out at 4 µM.
Next, `N=C(N)c1ccc(CNC(=O)[C@@H]2CCCN2S(N)(=O)=O)cc1`: 163 µM.
Regarding `N=C(N)c1ccc(CNC(=O)[C@@H]2CCCN2C(=O)CF)cc1`, the Ki is 44 µM.
For the molecule `CC(=O)N1CCC[C@H]1C(=O)NCc1ccc(C(=N)N)cc1`, the Ki worked out at 68 µM.
As for `N=C(N)c1ccc(CNC(=O)[C@@H]2CCCN2C(=O)C(F)(F)F)cc1`, the figure is 13.5 µM; as for `CC(C)(C)NC(=O)N1CCC[C@H]1C(=O)NCc1ccc(C(=N)N)cc1`, 36 µM; as for `N=C(N)c1ccc(CNC(=O)[C@@H]2CCCN2S(=O)(=O)C(F)(F)F)cc1`, 7.1 µM.
